Laboratory results taken from publication PMC2630402 (Journal of medicinal chemistry, 2008).
Read-outs that look alike come from different tables or passages of the source.

How the values were obtained:
[1] = tested on: αvβ6-positive (DX3puroβ6) tumor; conditions: DX3puroβ6 xenograft, 1 hour after injection, n = 3/tracer; data for 1 taken from ref 8; cited from earlier work
[2] = tested on: αvβ6-positive (DX3puroβ6) tumor; assay: Biodistribution in mice bearing paired αvβ6-positive; assay type: in vivo, male athymic nude mice; conditions: for uptake in the αvβ6-positive tumor: DX3puroβ6 xenograft, 1 hour after injection; for uptake in the αvβ6-positive tumor / level of activity in the urine: n = 3/tracer; for level of activity in the urine: male athymic nude mice
Procedure, shortened: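 Test compounds were 18F-labeled αvβ6-targeting peptides carrying different prosthetic groups. Radioactivity in healthy tissues and in both tumors was measured 1 h after injection and expressed as % ID/g, the percent of injected radioactive dose per gram of tissue. There were 3 mice per tracer.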

Row | Substance | uptake in the αvβ6-positive tumor [1] [% ID/g] | uptake in the αvβ6-positive tumor [2] [% ID/g] | levels of radioactivity in the kidneys and the liver ([2]; biodistribution, 1 h p.i., compared with 1 and 2) | level of activity in the urine ([2]; biodistribution, 1 h p.i.) [% ID/g]
1 | [^18F]FBA-A20FDMV2 [compound 1] | 0.66 ± 0.09 | – | – | –
2 | [^18F]FC5-A20FDMV2 [compound 3] | – | 1.01±0.09 | moderately increased | 501 ± 332
3 | [^18F]FPA-A20FDMV2 [compound 2] | – | 1.18 ± 0.28 | – | 311 ± 133
